Sampled rows, rich in hits. Any-hit rate of the full collection: about 4.2%.
KCC2 mod: KCC2 cotransporter modulators, thallium flux, primary screen, cell-based, HEK293 KCC2, FluoZin-2 fluorescence, MLSMR. Solute carrier family 12 member 5 (Homo sapiens), Q9H2X9. KCC2 cells, thallium flux FluoZin-2 fluorescence. B-score of Tl+ flux slope (higher = more flux/activation; lower = inhibition) at 10 µM. hit rate 2.2% among 190,000. AID 1456, 2008;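 active means thallium flux slope and its plate-corrected score both differing from the plate sample mean at a set confidence after two filtering rounds, in either direction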;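 further: slope of fluorescence scaled to starting intensity during 10 to 20 s after thallium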
SKKanGAS inh: S. pyogenes SKKanGAS growth inhibitors in kanamycin, primary screen, streptokinase expression inhibitor project, SKKanGAS strain, BacTiter-Glo luminescence; hit rate 1.3% among 300,000; 6 h; inhibition, % at 7.5 µM; AID 1662, 2009;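 active means mean replicate score, as percent of positive control median, at least 50; inconclusive means mean below 50 but one replicate at or above 50; inactive means mean and every replicate below 50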;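 further: strain carries kanamycin resistance gene driven by streptokinase promoter and grows in 40 µg/ml kanamycin; loss of luminescence reflects streptokinase promoter inhibition or plain growth inhibition; 0% = median of DMSO wells and 100% = positive control at its reference dose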
Rad51 HR inh: human RAD51 strand exchange inhibitors, primary screen, biochemical, fluorescence; hRad51 DNA strand exchange, fluorescence dequenching; inhibition, % at 10 µM; hit rate 0.085% among 200,000; AID 1385, 2008;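 active means inhibition above 40% at the single screening dose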;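 further: 0% = DMSO control wells and 100% = blanks with heterologous ssDNA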
Target sequence (Q06609 whole entry, looked up): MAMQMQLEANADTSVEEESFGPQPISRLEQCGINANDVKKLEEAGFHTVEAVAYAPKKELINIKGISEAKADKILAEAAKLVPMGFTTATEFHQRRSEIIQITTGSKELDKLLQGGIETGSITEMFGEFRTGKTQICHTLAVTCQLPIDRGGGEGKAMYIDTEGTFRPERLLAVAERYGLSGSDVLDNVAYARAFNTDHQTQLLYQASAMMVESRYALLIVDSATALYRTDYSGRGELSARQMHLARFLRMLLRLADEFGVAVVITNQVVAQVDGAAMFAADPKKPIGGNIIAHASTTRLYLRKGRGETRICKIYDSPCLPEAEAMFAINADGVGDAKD
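material = hRad51 filaments on single-stranded DNA | reagent = Donor/quencher-labelled 47-bp dsDNA substrate | compound = 10 µM final, single point | schedule = strand-exchange reaction 15 min at room temperature | measured by = fluorescein emission 520 nm, excitation 485 nm | read-out basis = % inhibition versus plate control and blank means | benchmarks = plate controls and plate blanks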
Ins promoter up: insulin promoter activators in MIN6 cells, imaging, high-content screening, mouse beta cells; MIN6 insulin promoter-GFP reporter; active compounds read high; z-score at 5 µM; hit rate 0.3% among 190,000;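 active means z-score above 3 at 5 µM with at least 500 cells counted in the well; inconclusive means wells under 500 cells, flagged as cytotoxic or low count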
WT yeast gro inh: growth inhibition of WT strain, primary screen, mitochondrial fusion inhibitor project, WT and mutant strains, chemical genetic; mitochondrial fusion phenotypic screen; hit rate 2.1% among 190,000; inhibition, % at 10 µM; in the data active means inhibition above about 58%; tested in S. cerevisiae
Autophagy mod: autophagy modulators in MEF cells, primary screen, imaging, high-content, MEF GFP-LC3; MEF GFP-LC3 puncta imaging; test concentration mostly 10 µM; calls only at 10 µM (by protocol); hit rate 0.98% among 190,000; AID 463193, 2010;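 active means percentage of spot-positive cells more than 3 SD above its plate mean, without a fluorescence outlier flag or 80% toxicity; inconclusive means no clear call, values can overlap the other calls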;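 further: spot-positive cell cutoff set from DMSO-treated cells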
Starred values were filed as active, the others as inactive.

How did Cc1ccc(-c2nnc(-c3ccccc3)c(-c3ccccc3)n2)cc1 do in these assays?
KCC2 mod: -0.43; SKKanGAS inh: 1; Rad51 HR inh: 3; WT yeast gro inh: 76*; Autophagy mod: inactive

Results for COc1ccc(NC(=O)c2ccco2)cc1NC(=O)c1cccc(OC(C)C)c1 ?
SKKanGAS inh: -8; Rad51 HR inh: -5; Ins promoter up: -0.49; WT yeast gro inh: 23; Autophagy mod: active

How did CCCCn1c(O)c(N=Nc2ccccn2)c2ccccc21 do in these assays?
KCC2 mod: 11*; SKKanGAS inh: -1; Rad51 HR inh: 1; Ins promoter up: -0.35; WT yeast gro inh: 68*; Autophagy mod: inactive

What do the screens show for `CCCn1nc(-c2ccccc2)c2nc3ccccc3nc21`?
Rad51 HR inh: -99; Ins promoter up: 2.9; WT yeast gro inh: -8; Autophagy mod: active

How did O=C(NCC(c1ccco1)N1CCc2ccccc2C1)c1ccc(Br)cc1 (stereo not drawn) do in these assays?
SKKanGAS inh: 12

How did Cc1ccc(S(=O)(=O)/N=C(/Nc2cccc(O)c2)c2ccccc2)cc1 do in these assays?
SKKanGAS inh: 0

How did CN1CCC(N(C)C(=O)/C(C#N)=C/c2ccc(OC(F)F)cc2)CC1 do in these assays?
KCC2 mod: -0.18; SKKanGAS inh: 4; Rad51 HR inh: 45*; Ins promoter up: -0.08

What do the screens show for `Nc1nc(CCl)nc(N(c2ccccc2)c2ccccc2)n1`?
KCC2 mod: 0.036; SKKanGAS inh: -3; Rad51 HR inh: -11; Ins promoter up: 0.25

How did COc1ccc(CCc2nnc(CCC(=O)NCc3ccc4ncccc4c3)o2)cc1 do in these assays?
KCC2 mod: 0.14; SKKanGAS inh: 1; Rad51 HR inh: 25; Ins promoter up: 0.51; WT yeast gro inh: -19; Autophagy mod: inactive

Results for COc1cccc(Nc2nc(NCCO)c3ccccc3n2)c1 ?
KCC2 mod: -1.2; SKKanGAS inh: 1; Rad51 HR inh: 6; WT yeast gro inh: 60*; Autophagy mod: inactive

What do the screens show for `CN(CC(=O)Nc1ccc(Cl)c(Cl)c1)C(=O)CC1OC(=O)c2ccccc21` (stereo not drawn)?
SKKanGAS inh: 9

How did S=C(NCc1ccc(Cl)cc1Cl)NC1CCCCC1 do in these assays?
KCC2 mod: -0.053; SKKanGAS inh: 23; Ins promoter up: -0.39; WT yeast gro inh: 83*; Autophagy mod: inactive

What do the screens show for `O=C(O)c1ccc(S(=O)(=O)/N=C2\C=C(Nc3ccccc3F)C(=O)c3ccccc32)cc1`?
SKKanGAS inh: 88*

Results for COc1ccc(C(=O)NC(=S)NNC(=O)c2ccco2)cc1 ?
SKKanGAS inh: 53*

How did O=C1C(=Cc2cccn2-c2ccc(O)cc2)C(=O)c2ccccc21 do in these assays?
SKKanGAS inh: 0; WT yeast gro inh: -1; Autophagy mod: active

How did CCC(C)Sc1ccc(-c2nc3ccc(C)cn3c2NCc2ccccc2)cc1OC (stereo not drawn) do in these assays?
SKKanGAS inh: 53*

What do the screens show for `Cc1ccc(NC(=O)c2cc(-c3ccc(C)c(C)c3O)n[nH]2)cc1C`?
SKKanGAS inh: -1

Results for CC(=O)NC(c1ccc(Cl)cc1Cl)c1ccc2cccnc2c1O (stereo not drawn) ?
SKKanGAS inh: 73*

Results for COc1cc(S(=O)(=O)n2cnc3ccccc32)ccc1Br ?
SKKanGAS inh: -2

What do the screens show for `CCOC(=O)C1CCN(C(=O)C(CC)c2ccccc2)CC1` (stereo not drawn)?
KCC2 mod: 0.41; SKKanGAS inh: -15; Rad51 HR inh: 11; Ins promoter up: -0.03; WT yeast gro inh: -9; Autophagy mod: inactive

How did Fc1ccc(/C=N/NC(=S)Nc2ccc(Cl)cc2)cc1F do in these assays?
KCC2 mod: 8.6*; SKKanGAS inh: -25; Rad51 HR inh: 1; WT yeast gro inh: 24; Autophagy mod: inactive

How did O=C(Nc1cccc(C(F)(F)F)c1)NC1CCCCC1 do in these assays?
KCC2 mod: 0.31; SKKanGAS inh: -3; Rad51 HR inh: -1; Ins promoter up: -0.8; WT yeast gro inh: 16; Autophagy mod: inactive

Results for O=S(=O)(c1ccc(Br)s1)N1CCN(Cc2ccc3c(c2)OCO3)CC1 ?
KCC2 mod: -0.44; SKKanGAS inh: -5; Rad51 HR inh: 1; Ins promoter up: 0.04; WT yeast gro inh: 61*; Autophagy mod: inactive

How did CCCCN(C(=O)CSCc1ccc(C)cc1)c1c(N)n(CCC)c(=O)[nH]c1=O do in these assays?
SKKanGAS inh: 2

How did CCN(CC(=O)Nc1c(F)cccc1F)C(=O)c1ccc(C)c(S(=O)(=O)N2CCCCC2)c1 do in these assays?
SKKanGAS inh: -1

How did Cc1ccc(NC(=O)c2ccc(C(=O)c3ccccc3)cc2)nc1 do in these assays?
SKKanGAS inh: -18

Results for CCc1ccc(NC(=O)C(=O)NCC2CCCN2S(=O)(=O)c2cccs2)cc1 (stereo not drawn) ?
SKKanGAS inh: 10

What do the screens show for `O=C(NC(=S)N1CCOCC1)c1cc2ccccc2o1`?
KCC2 mod: -0.00059; SKKanGAS inh: 0; Rad51 HR inh: -5; Ins promoter up: 0.05; WT yeast gro inh: 0; Autophagy mod: inactive

Results for O=C(NCC1CCCO1)c1c(O)c2ccccc2[nH]c1=O (stereo not drawn) ?
KCC2 mod: 0.9; SKKanGAS inh: -2; Rad51 HR inh: -3; Ins promoter up: 0.29; WT yeast gro inh: -3; Autophagy mod: inactive

How did Clc1cncc(Cl)c1NNc1c2ccccc2nc2ccccc12 do in these assays?
KCC2 mod: 0.46; SKKanGAS inh: 4; Rad51 HR inh: 5; Ins promoter up: 0.06; WT yeast gro inh: 83*; Autophagy mod: inactive

Results for COc1ccc(-c2ccc(S(=O)(=O)NCC3CCCO3)cc2)cc1 (stereo not drawn) ?
KCC2 mod: 0.51; SKKanGAS inh: -21; Rad51 HR inh: 3; Ins promoter up: 0.08; WT yeast gro inh: 1; Autophagy mod: inactive

Screening data (PubChem BioAssay)
